Measurements from different studies.
Protocols differ between the studies behind these lines.
Target: 5'-AMP-activated protein kinase catalytic subunit alpha-2 (PRKAA2, Homo sapiens, UniProt P54646)

Structure (SMILES)	assay	conditions	quantity	result
CCCOc1ccc(OC)c(F)c1C(=O)c1ccc(C(=O)N[C@@H]2CNC[C@H]2NC(=O)c2ccc3[nH]ncc3c2)cc1	enzyme activity, inhibitor	0.75 µM	remaining activity	6%
CCN(CC)c1ccc(C2=NNC(=O)CC2C)cc1[N+](=O)[O-] (stereo not drawn)	enzyme activity, inhibitor	10 µM	remaining activity	108%
Cc1cnc(NC2CCOCC2)nc1-n1cnc(C(=O)NC(CN)c2cc(F)cc(Cl)c2)c1 (stereo not drawn)	enzyme activity, inhibitor, radiometric	1 µM	remaining activity	31%
COc1cc(-c2cc(-c3ccc(N4CCNCC4)cc3)cnc2C)cc(OC)c1OC	enzyme activity, inhibitor	0.1 µM	inhibition	1%
Nc1ncnc2occ(-c3ccc(NC(=O)Nc4cc(C(F)(F)F)ccc4F)cc3)c12	cell-free assay	20 µM	remaining signal	7.6%
Cc1ccc(C(=O)Nc2ccc(CN3CCN(C)CC3)c(C(F)(F)F)c2)cc1C#Cc1cnc2cccnn12	enzyme activity	23.5 nM	remaining activity	99%
O=C(O)[C@H]1[C@H](Cn2nnc3ccccc3c2=O)CC[C@@H]1C(=O)c1ccc(OCCC2CCOCC2)cc1	cell-free assay, competition with immobilised ligand	1 µM	remaining binding	100%
COc1cc(Cl)c(C(=O)N[C@@H](CN[C@H]2CC[C@@H](N)CC2)Cc2ccc(C#N)cc2)cc1-c1ccc(CN[C@H](C)c2ccc(C)cc2)o1	enzyme activity, inhibitor	1 µM	remaining activity	89%
O=C(O)c1cc(-c2ccc(C3CCNCC3)cc2)c2ccc(-c3ccc(C(F)(F)F)cc3)cc2c1	cell-free assay, competition with immobilised ligand	1 µM	remaining binding	100%
CCCCNc1ncc2c(-c3ccc(F)cc3)nn(C[C@H]3CC[C@H](N)CC3)c2n1	target engagement in cells, inhibitor, chemoproteomics	20 mM	inhibition	22.8%
CC(=O)N1CCC(c2ccc(C(=O)NC(=N)N)cc2C(F)(F)F)CC1	cell-free assay, competition with immobilised ligand	1 µM	remaining binding	100%
CCCS(=O)(=O)Nc1ccc(F)c(C(=O)c2c[nH]c3ncc(-c4ccc(Cl)cc4)cc23)c1F	enzyme activity, inhibitor	1 µM	inhibition	< 20%
